Data set [1] deals with Trypanosoma brucei rhodesiense. The data set is described as follows: Antitrypanosomal activity against Trypanosoma brucei rhodesiense STIB900 after 70 hrs by alamar blue assay. The conditions noted are these: STIB900, 70 h. It is filed as functional, organism-based.
For data set [2], the system named is Trypanosoma brucei rhodesiense. Nature of the data set: Antitrypanosomal activity against Trypanosoma brucei rhodesiense STIB900 infected in NMRI mouse assessed as mean parasitemia relaps day at 5 mg/kg, ip. Particulars: route intraperitoneal. It is filed as functional. In outline: (§1)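 Female NMRI mice infected ip with 2 × 10⁴ STIB900 bloodstream forms. Groups of four dosed ip daily on days 3–6 postinfection; compounds in DMSO diluted with water to 10% final DMSO. Untreated infected controls. Tail-blood parasitaemia checked on days 7 and 10, twice weekly to day 30, then weekly to day 60. Relapse day recorded for mean relapse day; cure means parasite-free survival to day 60.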

A short description of data set [3]: Selectivity index, ratio of IC50 for rat L6 cells to IC50 for Trypanosoma brucei rhodesiense STIB900. Format: toxicity, cell-based. The conditions noted are these: read-out: Ratio IC50. An outline of the steps: (§2)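 Each index is L6 IC50 divided by parasite IC50. L6 values are from the 70 h resazurin assay. T. b. rhodesiense STIB900 values are from the 70 h resazurin assay. P. falciparum K1 values are from erythrocytic-stage [³H]-hypoxanthine incorporation: 48 h drug exposure, then 24 h with label. L. donovani values are from the 72 h axenic amastigote CellTiter assay.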

Data set [4] in a line: Selectivity index, ratio of IC50 for rat L6 cells to IC50 for Plasmodium falciparum K1. Particulars: read-out: Ratio IC50. It is filed as toxicity, cell-based. An outline of the steps: as §2
Data set [5] relates to L6. The data set is described as follows: Cytotoxicity against rat L6 cells after 70 hrs by alamar blue assay. Particulars: L6, 70 h. Format: cell-based. An outline of the steps:
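Cells were exposed to serial dilutions for 70 h at 37 °C, 5% CO₂, then given resazurin for 2–3 h. IC50 came from sigmoidal curves; two independent runs in duplicate. Top concentration was 90 μg/mL, converted to μM by molecular weight.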

Data set [6] in a line: Selectivity index, ratio of IC50 for rat L6 cells to IC50 for Leishmania donovani MHOM/SD/62/1S-CL2D. Format: toxicity, cell-based. The conditions noted are these: read-out: Ratio IC50. In outline: as §2
The test system of data set [7] is Leishmania donovani. Nature of the data set: Antileishmanial activity against Leishmania donovani MHOM/SD/62/1S-CL2D. It is filed as functional, organism-based. In outline:
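Axenic amastigotes (MHOM/SD/62/1S-CL2_D) adapted from promastigotes and grown in amastigote medium at 37 °C. 6 × 10⁴ parasites per well were exposed to 2-fold serial dilutions for 72 h at 37 °C in humidified 5% CO₂. Growth was read with tetrazolium CellTiter reagent as absorbance at 490 nm. IC50 came from a four-parameter dose–response fit; duplicate determinations were averaged.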

The subject of data set [8] is Plasmodium falciparum. The data set is described as follows: Antiplasmodial activity against chloroquine-resistant Plasmodium falciparum K1 infected in human erythrocytes after 48 hrs assessed as [3H]hypoxanthine incorporation by liquid scintillation counting. Format: functional, organism-based.
For data set [9], the system named is Mus musculus. The data set is described as follows: Toxicity in NMRI mouse infected with Trypanosoma brucei rhodesiense STIB900 assessed as survival at 5 mg/kg, ip after administered for 4 consecutive days from day 3 postinfection measured after 7 to 30 days. Format: organism-based. Particulars: in vivo. Set-up: dose 5 mg/kg, route intraperitoneal. In outline: as §1

IC50, Activity and selectivity ratio data for 24 compounds are collected here from ChEMBL document CHEMBL1156777, “Synthesis and antiprotozoal activity of cationic 1,4-diphenyl-1H-1,2,3-triazoles” (J Med Chem, 2010).

Consider `COc1ccc(C(=N)N)cc1-n1cc(-c2ccc(C(=N)N)cc2)nn1.Cl.Cl`, for which the IC50 is 16 nM in [1], over 201 µM in [5], 31 µM in data set [7] and 17 nM in [8]. For the same compound, the Activity in data set [2] came out at 23 days. For the same compound, the selectivity ratio was over 12600 in [3], over 11800 in data set [4] and over 6 in data set [6].

`Cl.Cl.N=C(N)c1cccc(-c2cn(-c3ccc(C(=N)N)cc3O)nn2)c1`: the IC50 was 175 nM in [1], over 209 µM in [5] and over 100 µM in [7]. The Activity is 14 days in data set [2] and “Toxic” in [9]. In addition, the selectivity ratio in data set [3] and in data set [4] was over 1190 throughout.

Regarding `Cl.Cl.N=C(N)c1ccc(-n2cc(-c3cc(C(=N)N)ccc3O)nn2)cc1`, the IC50 was 6 nM in [1], over 219 µM in [5], over 50 µM in [7] and 22 nM in data set [8]. Besides, the selectivity ratio was over 36500 in data set [3] and over 9960 in data set [4]. The Activity entry in [9] is recorded as “Non-toxic”.

Consider `COc1cc(C(=N)NC(C)C)ccc1-c1cn(-c2cccc(C(=N)NC(C)C)c2)nn1`, for which the IC50 was 703 nM in data set [1], over 170 µM in [5], 32 µM in [7] and 34 nM in data set [8]. Besides, the selectivity ratio in data set [3] is over 242; in [4] it was over 5000; in data set [6], over 5.

With `COc1ccc(C2=NCCN2)cc1-c1cn(-c2ccc(C3=NCCN3)cc2)nn1.Cl.Cl`, the IC50 in data set [1] was 21 nM; in [5], over 188 µM; in data set [7], over 100 µM; in data set [8], 10 nM. Besides, the results for the Activity in data set [2] and in data set [9] were 26 days and “Toxic”, respectively. Also, the values for the selectivity ratio in data set [3] and in data set [4] were over 8950 and over 18800, respectively.

With `CC(C)NC(=N)c1ccc(-c2cn(-c3cccc(C(=N)NC(C)C)c3)nn2)cc1`, the 50% inhibitory concentration (IC50) in data set [1] was 462 nM; in data set [5], 193 µM; in data set [7] it was 58 µM; in data set [8], 43 nM. In addition, the selectivity ratio in data set [3] amounted to 418; in data set [4], 4490; in data set [6], 3.

With `COc1ccc(C(=N)N)cc1-c1cn(-c2ccc(C(=N)N)cc2)nn1.Cl.Cl`, the IC50 in [1] was 8 nM; in [5] it was over 198 µM; in data set [7], 4.3 µM; in data set [8] it was 7 nM. The Activity in data set [2] worked out at 15.5 days. Further, the selectivity ratio is over 24800 in data set [3], over 28300 in [4] and over 46 in data set [6].

`Oc1cc(C2=NCCN2)ccc1-n1cc(-c2ccc(C3=NCCN3)cc2)nn1`: the IC50 in [1] was 998 nM; in [5], over 198 µM; in [7], over 100 µM; in data set [8], 41 nM. Moreover, the selectivity ratio in data set [3] was over 198; in data set [4], over 4830.

For the compound `Cl.Cl.N=C(N)c1cccc(-n2cc(-c3ccc(C(=N)N)cc3O)nn2)c1`, the IC50 in data set [1] is 8 nM; in data set [5] it was over 210 µM; in data set [7] it was 8 µM; in data set [8], 7 nM. The Activity in [2] is 39 days. The selectivity ratio in data set [3] is over 26200; in [4], over 30000; in [6], over 26.

As to `CC(C)NC(=N)c1cccc(-c2cn(-c3ccc(C(=N)NC(C)C)cc3O)nn2)c1`, the IC50 was 18700 nM in data set [1], over 187 µM in [5], over 100 µM in data set [7] and 1190 nM in data set [8]. In addition, the results for the selectivity ratio in data set [3] and in [4] were over 10 and over 157, respectively.

Turning to `COc1ccc(C(=N)NC(C)C)cc1-n1cc(-c2ccc(C(=N)NC(C)C)cc2)nn1`, the IC50 was 447 nM in data set [1], over 173 µM in data set [5], over 100 µM in [7] and 195 nM in data set [8]. In addition, the selectivity ratio in data set [3] was over 387; in data set [4] it was over 887.

Consider `CC(C)NC(=N)c1ccc(-c2cn(-c3ccc(C(=N)NC(C)C)cc3O)nn2)cc1`, for which the IC50 was 1380 nM in data set [1], over 178 µM in [5], over 100 µM in data set [7] and 800 nM in data set [8]. In addition, the selectivity ratio is over 129 in data set [3] and over 223 in [4].

For `COc1cc(C(=N)NC(C)C)ccc1-n1cc(-c2ccc(C(=N)NC(C)C)cc2)nn1`, the IC50 in data set [1] is 328 nM; in [5], over 164 µM; in [7] it was over 100 µM; in data set [8] it was 19 nM. Moreover, the selectivity ratio in data set [3] is over 500; in [4] it was over 8630.

For the compound `COc1cc(C2=NCCN2)ccc1-n1cc(-c2ccc(C3=NCCN3)cc2)nn1`, the IC50 in data set [1] was 675 nM; in [5], over 176 µM; in data set [7], over 100 µM; in data set [8], 17 nM. The values for the selectivity ratio in [3] and in [4] were over 261 and over 10400, respectively.

For the compound `COc1ccc(C(=N)NC(C)C)cc1-c1cn(-c2ccc(C(=N)NC(C)C)cc2)nn1`, the IC50 in data set [1] is 77 nM; in data set [5], over 177 µM; in [7], over 100 µM; in [8] it was 26 nM. Besides, the selectivity ratio in data set [3] was over 2300; in data set [4] it was over 6810.

As to `CC(C)NC(=N)c1ccc(-c2cn(-c3ccc(C(=N)NC(C)C)cc3)nn2)cc1.Cl.Cl`, the IC50 in data set [1] is 201 nM; in data set [5] it was over 183 µM; in [7], 25 µM; in [8], 5 nM. Also, in data set [2], the Activity turned out to be 8 days. In addition, the selectivity ratio in data set [3] is over 910; in [4] it was over 36600; in data set [6] it was over 7.

Turning to `N=C(N)c1ccc(-c2cn(-c3ccc(C(=N)N)cc3O)nn2)cc1`, the IC50 is 501 nM in data set [1], over 216 µM in data set [5], over 100 µM in data set [7] and 170 nM in data set [8]. For the same compound, the selectivity ratio in data set [3] was over 431; in [4], over 1270.

Turning to `COc1cc(C(=N)NC(C)C)ccc1-c1cn(-c2ccc(C(=N)NC(C)C)cc2)nn1`, the IC50 in data set [1] is 201 nM; in data set [5], over 166 µM; in [7], over 100 µM; in data set [8] it was 13 nM. In addition, the selectivity ratio in data set [3] was over 826; in data set [4], over 12800.

Consider `COc1cc(C(=N)N)ccc1-c1cn(-c2ccc(C(=N)N)cc2)nn1.Cl.Cl`, for which the IC50 in [1] worked out at 31 nM; in data set [5] it was 59.4 µM; in data set [7], 13 µM; in data set [8] it was 2 nM. In addition, the Activity in data set [2] turned out to be 60 days. The selectivity ratio in [3] came out at 1920; in [4] it was 29700; in data set [6], 5.

With `Cl.Cl.N=C(N)c1ccc(-c2cn(-c3cccc(C(=N)N)c3)nn2)cc1`, the IC50 in data set [1] was 6 nM; in data set [5] it was 86 µM; in data set [7] it was 17 µM; in [8] it was 4 nM. Moreover, the Activity in data set [2] turned out to be 18 days. Also, the selectivity ratio in data set [3] is 14300; in [4] it was 21500; in [6], 5.

For the compound `CC(C)NC(=N)c1cccc(-n2cc(-c3ccc(C(=N)NC(C)C)cc3O)nn2)c1.Cl.Cl`, the IC50 was 77 nM in [1], over 175 µM in [5], over 100 µM in data set [7] and 49 nM in data set [8]. For the same compound, the Activity in data set [2] stood at 18 days. Further, the selectivity ratio in [3] was over 2270; in data set [4], over 3570.

Take `Oc1ccc(C2=NCCN2)cc1-n1cc(-c2ccc(C3=NCCN3)cc2)nn1`: the IC50 in data set [1] was 19600 nM; in data set [5], over 175 µM; in [7], over 100 µM; in data set [8] it was 885 nM. Also, the selectivity ratio in data set [3] is over 9; in [4] it was over 198.

In the case of `Cl.Cl.N=C(N)c1ccc(-n2cc(-c3cccc(C(=N)N)c3)nn2)cc1`, the IC50 in data set [1] stood at 8 nM; in data set [5], 8.6 µM; in data set [7], 12 µM; in [8] it was 3 nM. For the same compound, in data set [2], the Activity is 17.33 days. In addition, the selectivity ratio was 1080 in data set [3], 2870 in [4] and under 1 in data set [6].

In the case of `CC(C)NC(=N)c1ccc(-n2cc(-c3ccc(C(=N)NC(C)C)cc3O)nn2)cc1.Cl.Cl`, the IC50 was 37 nM in [1], over 180 µM in [5], over 50 µM in data set [7] and 7 nM in [8]. The selectivity ratio in [3] was over 4860; in data set [4] it was over 25700. Further, in [9], the Activity result is given as “Non-toxic”.
